Experimental data as given in ChEMBL document CHEMBL1649362, “Cytotoxic triterpenoids from Maytenus retusa” (J Nat Prod, 2010).
Structures can show the parent of a compound that is named as a salt.

Legend:
MCF7 [1] = assay: Cytotoxicity against human MCF7 cells at 1 uM after 48 hrs by MTT assay; type: functional; settings: MCF7, 48 h
Method in brief: (§1)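 MCF-7 cells (ATCC) maintained in DMEM with 10% FBS and plated at 10 000 cells/well. MTT (0.5 mg/mL final) then incubated 3 h at 37 °C. Formazan solubilized in 20% SDS/0.02 M HCl and absorbance read at 570 nm. IC50 from nonlinear regression.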

HL-60 [2] = assay: Cytotoxicity against human HL60 cells at 1 uM after 48 hrs by MTT assay; type: functional; settings: HL-60, 48 h
Method in brief: (§2)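 HL60 cells (ATCC) grown in RPMI with 10% FBS and seeded at 10 000 cells/well. After 48 h exposure, MTT added (0.5 mg/mL final) for 3 h at 37 °C. Formazan dissolved in SDS-HCl (20% SDS, 0.02 M HCl) and read at 570 nm. IC50 obtained by nonlinear regression.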

MCF7 [3] = assay: Cytotoxicity against human MCF7 cells at 10 uM after 48 hrs by MTT assay; type: functional; settings: MCF7, 48 h; method in brief: as §1
HL-60 [4] = assay: Cytotoxicity against human HL60 cells at 10 uM after 48 hrs by MTT assay; type: functional; settings: HL-60, 48 h; method in brief: as §2
HL-60 [5] = assay: Cytotoxicity against human HL60 cells at 30 uM after 48 hrs by MTT assay; type: functional; settings: HL-60, 48 h; method in brief: as §2
MCF7 [6] = assay: Cytotoxicity against human MCF7 cells at 30 uM after 48 hrs by MTT assay; type: functional; settings: MCF7, 48 h; method in brief: as §1
MCF7 [7] = assay: Cytotoxicity against human MCF7 cells after 48 hrs by MTT assay; type: functional, cell-based; settings: MCF7, 48 h; method in brief: as §1
HL-60 [8] = assay: Cytotoxicity against human HL60 cells after 48 hrs by MTT assay; type: functional, cell-based; settings: HL-60, 48 h; method in brief: as §2

CC1=C2C3C(=O)C=C4C(=CC(=O)C(O)=C4C)[C@]3(C)CC[C@@]2(C)[C@@H]2C[C@@H](C)C(=O)C[C@]2(C)C1 (some centres undefined)
inhibition at 1 µM (MCF7 [1]): 9%
inhibition at 1 µM (HL-60 [2]): 0%
inhibition at 10 µM (MCF7 [3]): 11%
inhibition at 10 µM (HL-60 [4]): 0%
inhibition at 30 µM (HL-60 [5]): 51%
inhibition at 30 µM (MCF7 [6]): 5%

COc1c(O)cc2c(c1C(=O)O)C(=O)C=C1[C@@]2(C)CC[C@@]2(C)[C@@H]3C[C@@H](C)C(=O)C[C@]3(C)CC[C@]12C
inhibition at 1 µM (MCF7 [1]): 15%
inhibition at 1 µM (HL-60 [2]): 78%
inhibition at 10 µM (MCF7 [3]): 17%
inhibition at 10 µM (HL-60 [4]): 57%
inhibition at 30 µM (HL-60 [5]): 59%
inhibition at 30 µM (MCF7 [6]): 11%

COC(=O)[C@]1(C)CC[C@]2(C)CC[C@]3(C)C4CC(=O)c5cc(O)c(O)cc5[C@]4(C)CC[C@@]3(C)[C@@H]2C1 (some centres undefined)
inhibition at 1 µM (MCF7 [1]): 4%
inhibition at 1 µM (HL-60 [2]): 35%
inhibition at 10 µM (MCF7 [3]): 0%
inhibition at 10 µM (HL-60 [4]): 64%
inhibition at 30 µM (HL-60 [5]): 65%
inhibition at 30 µM (MCF7 [6]): 44%

CC1=C(O)C(=O)C=C2C1=CC=C1[C@@]2(C)CC[C@@]2(C)[C@@H]3C[C@@](C)(O)C(=O)C[C@]3(C)CC[C@]12C
IC50 (MCF7 [7]): 1.4 µM
inhibition at 1 µM (MCF7 [1]): 21%
inhibition at 1 µM (HL-60 [2]): 80%
IC50 (HL-60 [8]): 200 nM
inhibition at 10 µM (MCF7 [3]): 100%
inhibition at 10 µM (HL-60 [4]): 89%
inhibition at 30 µM (HL-60 [5]): 90%
inhibition at 30 µM (MCF7 [6]): 100%

Cc1c(O)c(O)cc2c1C(=O)C=C1[C@@]2(C)CC[C@@]2(C)[C@@H]3C[C@@H](C)C(=O)C[C@]3(C)CC[C@]12C [6-OXOTINGENOL]
inhibition at 1 µM (MCF7 [1]): 10%
inhibition at 1 µM (HL-60 [2]): 45%
inhibition at 10 µM (MCF7 [3]): 8%
inhibition at 10 µM (HL-60 [4]): 85%
inhibition at 30 µM (HL-60 [5]): 100%
inhibition at 30 µM (MCF7 [6]): 17%

CC1=C(O)C(=O)C=C2C1=CC=C1[C@@]2(C)CC[C@@]2(C)[C@@H]3C[C@](C)(O)C(=O)C[C@]3(C)CC[C@]12C [20ALPHA-HYDROXYTINGENONE]
IC50 (MCF7 [7]): 4.7 µM
inhibition at 1 µM (MCF7 [1]): 14%
inhibition at 1 µM (HL-60 [2]): 25%
IC50 (HL-60 [8]): 400 nM
inhibition at 10 µM (MCF7 [3]): 85%
inhibition at 10 µM (HL-60 [4]): 100%
inhibition at 30 µM (HL-60 [5]): 87%
inhibition at 30 µM (MCF7 [6]): 100%

COC(=O)[C@@]1(C)C[C@@H]2[C@@](C)(CC[C@]3(C)C4=CC=C5C(=CC(=O)C(O)=C5C)[C@]4(C)CC[C@@]23C)CC1=O [21-OXOPRISTIMERINE]
IC50 (MCF7 [7]): 10 µM
inhibition at 1 µM (MCF7 [1]): 0%
inhibition at 1 µM (HL-60 [2]): 0%
IC50 (HL-60 [8]): 1400 nM
inhibition at 10 µM (MCF7 [3]): 32%
inhibition at 10 µM (HL-60 [4]): 88%
inhibition at 30 µM (HL-60 [5]): 100%
inhibition at 30 µM (MCF7 [6]): 91%

CC1=C(O)C(=O)C=C2C1=CC(=O)[C@@H]1[C@@]2(C)CC[C@@]2(C)[C@@H]3C[C@@H](C)C(=O)C[C@]3(C)CC[C@]12C [AMAZOQUINONE]
inhibition at 1 µM (MCF7 [1]): 10%
inhibition at 1 µM (HL-60 [2]): 66%
inhibition at 10 µM (MCF7 [3]): 16%
inhibition at 10 µM (HL-60 [4]): 61%
inhibition at 30 µM (HL-60 [5]): 100%
inhibition at 30 µM (MCF7 [6]): 18%

COC(=O)[C@@]1(C)C[C@@H]2[C@@](C)(CC[C@]3(C)C4CC(=O)c5c(cc(O)c(O)c5C)[C@]4(C)CC[C@@]23C)CC1=O (some centres undefined) [BLEPHARODOL]
inhibition at 1 µM (MCF7 [1]): 15%
inhibition at 1 µM (HL-60 [2]): 69%
inhibition at 10 µM (MCF7 [3]): 8%
inhibition at 10 µM (HL-60 [4]): 79%
inhibition at 30 µM (HL-60 [5]): 100%
inhibition at 30 µM (MCF7 [6]): 7%

CC1=C(O)C(=O)CC2[C@]3(C)CC[C@@]4(C)[C@@H]5C[C@](C)(C(=O)O)CC[C@]5(C)CC[C@]4(C)C3CC[C@]12C=O (some centres undefined) [CANGORONINE]
inhibition at 1 µM (MCF7 [1]): 16%
inhibition at 1 µM (HL-60 [2]): 40%
inhibition at 10 µM (MCF7 [3]): 9%
inhibition at 10 µM (HL-60 [4]): 48%
inhibition at 30 µM (HL-60 [5]): 60%
inhibition at 30 µM (MCF7 [6]): 15%

COC(=O)[C@]1(C)CC[C@]2(C)CC[C@]3(C)C4C(=O)C=C5C(=CC(=O)C(O)=C5C)[C@]4(C)CC[C@@]3(C)C2C1 (some centres undefined) [DISPERMOQUINONE]
IC50 (MCF7 [7]): > 30 µM
inhibition at 1 µM (MCF7 [1]): 9%
inhibition at 1 µM (HL-60 [2]): 0%
IC50 (HL-60 [8]): 1700 nM
inhibition at 10 µM (MCF7 [3]): 25%
inhibition at 10 µM (HL-60 [4]): 100%
inhibition at 30 µM (HL-60 [5]): 100%
inhibition at 30 µM (MCF7 [6]): 60%

COc1cccc2c1C(=O)c1c(O)c3c(c(O)c1C2=O)C[C@@](O)(C(=O)CO)C[C@@H]3O[C@H]1C[C@H](N)[C@H](O)[C@H](C)O1 [DOXORUBICIN HYDROCHLORIDE]
IC50 (MCF7 [7]): > 10 µM
inhibition at 1 µM (MCF7 [1]): 69%
inhibition at 1 µM (HL-60 [2]): 100%
IC50 (HL-60 [8]): 100 nM
inhibition at 10 µM (MCF7 [3]): 76%
inhibition at 10 µM (HL-60 [4]): 89%
inhibition at 30 µM (HL-60 [5]): 100%
inhibition at 30 µM (MCF7 [6]): 98%

COC(=O)[C@@]1(C)C[C@@H]2[C@@](C)(CC[C@]3(C)C4CC(=O)c5c(cc(O)c(O)c5C=O)[C@]4(C)CC[C@@]23C)CC1=O (some centres undefined) [MACROCARPIN A]
IC50 (MCF7 [7]): > 30 µM
inhibition at 1 µM (MCF7 [1]): 14%
inhibition at 1 µM (HL-60 [2]): 0%
IC50 (HL-60 [8]): 1700 nM
inhibition at 10 µM (MCF7 [3]): 25%
inhibition at 10 µM (HL-60 [4]): 100%
inhibition at 30 µM (HL-60 [5]): 100%
inhibition at 30 µM (MCF7 [6]): 36%

COC(=O)[C@]1(C)CC[C@]2(C)CC[C@]3(C)C4=CC=C5C(=CC(=O)C(O)=C5C)[C@]4(C)CC[C@@]3(C)[C@@H]2C1 [PRISTIMERIN]
IC50 (MCF7 [7]): 0.4 µM
inhibition at 1 µM (MCF7 [1]): 42%
inhibition at 1 µM (HL-60 [2]): 96%
IC50 (HL-60 [8]): 200 nM
inhibition at 10 µM (MCF7 [3]): 100%
inhibition at 10 µM (HL-60 [4]): 100%
inhibition at 30 µM (HL-60 [5]): 100%
inhibition at 30 µM (MCF7 [6]): 100%

CC1=C(O)C(=O)C=C2C1=CC=C1[C@@]2(C)CC[C@@]2(C)[C@@H]3C[C@@H](C)C(=O)[C@@H](O)[C@]3(C)CC[C@]12C [TINGENIN B]
IC50 (MCF7 [7]): 4.4 µM
inhibition at 1 µM (MCF7 [1]): 16%
inhibition at 1 µM (HL-60 [2]): 55%
IC50 (HL-60 [8]): 700 nM
inhibition at 10 µM (MCF7 [3]): 96%
inhibition at 10 µM (HL-60 [4]): 82%
inhibition at 30 µM (HL-60 [5]): 88%
inhibition at 30 µM (MCF7 [6]): 100%

CC1=C(O)C(=O)C=C2C1=CC=C1[C@@]2(C)CC[C@@]2(C)[C@@H]3C[C@@H](C)C(=O)C[C@]3(C)CC[C@]12C [TINGENONE]
IC50 (MCF7 [7]): 3 µM
inhibition at 1 µM (MCF7 [1]): 17%
inhibition at 1 µM (HL-60 [2]): 46%
IC50 (HL-60 [8]): 500 nM
inhibition at 10 µM (MCF7 [3]): 97%
inhibition at 10 µM (HL-60 [4]): 100%
inhibition at 30 µM (HL-60 [5]): 96%
inhibition at 30 µM (MCF7 [6]): 100%
